# SKN-1 inh: C. elegans SKN-1 inhibition; C. elegans VP596 Pgst-4::GFP/RFP ratio, acrylamide-induced, 24 h; inhibition, % at 21.8 µM; actives 0.49% (n = 360,000); AID 624304;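 active = interference check ratio from 0.5 to 1.5 plus GFP to RFP signal ratio inhibition reaching or exceeding a fixed threshold, cut at about 30% in these data, passing the limit was not always enough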
# MT1-MMP act inh: blocks activation of human MT1-MMP; AID 651647; GFP/RFP ratio change, % at 20 µM; actives 0.061% (n = 360,000); HT1080 RFP-PRO-GFP cells, GFP/RFP ratio fluorescence, overnight; percent of plate control window, DMSO zero;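 active = GFP/RFP ratio change of at least 30% with cell ATP level not reduced by more than half and red fluorescence within 50% of control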
#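 Assay system: RFP-PRO-GFP reporter HT1080 cells; read-out basis: GFP/RFP fluorescence ratio; benchmarks: DMSO wells and RFP-L50D-GFP cells; doses: 20 µM single dose, 1% DMSO; schedule: overnight cell settling, then overnight compound exposure, 37 °C, 5% CO2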
# ATG4B inhibitor: inhibitors of human ATG4B cysteine protease; ATG4B cleavage of LC3-PLA2, NBD-HPC fluorescence, 1 h; actives 0.51% (n = 340,000); inhibition, % at 8.33 µM; AID 504462; Q9Y4P1; in the data active = inhibition above about 40%
# Target sequence (Q9Y4P1 whole entry, looked up): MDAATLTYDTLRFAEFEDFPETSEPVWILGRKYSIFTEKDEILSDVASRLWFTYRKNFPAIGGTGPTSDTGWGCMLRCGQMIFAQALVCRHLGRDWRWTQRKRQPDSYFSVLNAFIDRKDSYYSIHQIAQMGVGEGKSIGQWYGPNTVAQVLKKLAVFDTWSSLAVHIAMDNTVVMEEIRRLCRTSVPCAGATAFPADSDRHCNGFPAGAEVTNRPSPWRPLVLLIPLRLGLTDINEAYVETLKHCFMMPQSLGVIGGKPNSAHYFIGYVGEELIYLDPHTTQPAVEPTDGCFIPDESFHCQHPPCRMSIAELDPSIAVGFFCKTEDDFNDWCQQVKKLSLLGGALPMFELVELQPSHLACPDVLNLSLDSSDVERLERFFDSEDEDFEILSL
# MPTP block: blocks calcium-induced mitochondrial swelling; isolated mouse mitochondria, Ca2+ swelling absorbance, 30 min; inhibition, % at 10 µM; actives 1.4% (n = 360,000);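 active = inhibition of 50% or more, scaled per plate between neutral and stimulator controls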;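 also: 0% = DMSO wells given calcium and 100% = 1 mM EGTA wells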
# MPTP counter: mitochondrial membrane potential, counter-screen; shares compounds with MPTP block; isolated mitochondria, Rhodamine 123 fluorescence; inhibition, % at 10 µM; actives 78% (n = 5,000); AID 624504; in the data active = inhibition above about 22%;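 also: 0% = DMSO vehicle and 100% = positive control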
# MPTP abs DR: MPTP inhibition, dose response swelling confirmation; shares compounds with MPTP block; IC50, µM; isolated mitochondria swelling, absorbance; actives 58% (n = 780); in the data active = IC50 below about 20 µM
# MPTP cs DR: active in counter-screen for permeability transition pore inhibitors; actives 49% (n = 780); isolated mitochondria counterscreen, fluorescence read-out; AID 651564; IC50, µM; shares compounds with MPTP block; in the data active = IC50 below about 80 µM
# * hit, by the source's call; i = inactive; nt = not tested or not shown. A selection: hits, their analogues and other compounds. The true share with any hit is near 2.3%.
SMILES,SKN-1 inh,MT1-MMP act inh,ATG4B inhibitor,MPTP block,MPTP counter,others
COc1ccc(Cl)cc1Nc1nc(Cl)nc(NCCO)n1,11,-2,nt,-1,nt,
Cc1ccc(C(=O)Nc2ccc(Br)c(C(F)(F)F)c2)cc1,-11,-8,26,94*,83*,
CN1CCN(c2nc(-c3ccccc3)nc(-c3ccccc3)c2C#N)CC1,15,-5,-15,69*,-5,MPTP abs DR=17*;MPTP cs DR=>80
CC[n+]1ccc(/C=C/c2ccc(N(C)C)cc2)c2ccccc21,91,85,11,119*,68*,
O=[N+]([O-])c1ccc2[nH]c3c(c2c1)CCCC3,4,6,-5,72*,71*,
COCCCNCCCCOc1ccc(Br)cc1C,6,-5,-1,63*,-13,MPTP abs DR=8.7*;MPTP cs DR=>80
O=C(Nc1cccc(C(F)(F)F)c1)C12CC3CC(CC(C3)C1)C2,-3,2,6,64*,43*,
Cc1cccc(N2CCN(C(=O)c3ccc(Cl)c(NC4=NC5CS(=O)(=O)CC5S4)c3)CC2C)c1 (stereo unspecified),-8,3,-12,-2,nt,
COc1cc(/C=C2/C(=O)c3cccc([N+](=O)[O-])c3C2=O)c(Br)cc1O,3,-2,8,134*,53*,
C=CCN=c1scc(-c2ccc3c(c2)NC(=O)CO3)n1/N=C(\C)c1ccccn1,-7,-8,-12,95*,62*,
CCCc1c(NC(=O)Nc2ccc(F)cc2)cnn1-c1ccc(Cl)cc1,-5,11,10,88*,74*,
COc1ccc(-c2csc(NCCc3nc4cc(C(=O)NCCCO)ccc4n3Cc3ccc(C)cc3)n2)cc1,-2,1,-19,-1,nt,
CC(C)(C)NC(=S)Nc1ccc(Br)cc1,6,3,2,51*,66*,
CC(C)(C)NC(=O)CN(C(=O)c1snc(C(=O)NC2CCCCC2)c1N)c1ccc(F)cc1,-11,-12,-9,1,nt,
CCCS(=O)(=O)N1CCC(C(=O)NCCC(C)C)CC1,-1,0,-3,0,nt,
O=C(Nc1ccccc1)Nc1ccc(Cl)c(S(=O)(=O)N2CCOCC2)c1,13,4,-6,62*,86*,
CN(C)S(=O)(=O)c1cc(NC(=O)CSc2cccc[n+]2[O-])ccc1Cl,4,2,-14,1,nt,
COc1ccc(NC(=O)CN(c2ccccc2F)S(=O)(=O)c2ccc(C)cc2)c(OC)c1,-2,3,3,0,nt,
O=C(/C=C/c1cccs1)c1ccc([N+](=O)[O-])cc1,-10,0,-3,4,nt,
COCCN(C(=O)/C=C/c1cccc([N+](=O)[O-])c1)c1c(N)n(Cc2ccccc2)c(=O)[nH]c1=O,10,-2,1,1,nt,
Clc1ccc(-n2cc(COCc3ccccc3)nn2)cc1,-3,-3,11,1,nt,
COc1cccc(CCNC(=O)c2ccc(OC)c(OC3CCN(C(C)C)CC3)c2)c1,11,-2,11,0,nt,
O=C(OCCO)c1c(C2=CCCCC2)oc2c1C(OCCO)CCC2 (stereo unspecified),14,4,nt,0,nt,
O=C(CN1CCN(S(=O)(=O)N2CCCCC2)CC1)Nc1ccc(Cl)c(Cl)c1,-10,1,6,1,nt,
CC(C)(C)NC(=S)Nc1cccc(C(F)(F)F)c1,-8,-1,-2,65*,84*,
SMILES,SKN-1 inh,MT1-MMP act inh,ATG4B inhibitor,MPTP block,MPTP counter,others
NC(=O)C1CCN(C(=O)c2ccc3c(c2)S(=O)(=O)c2ccccc2C3=O)CC1,-8,2,6,0,nt,
O=C(Nc1ccc(OC(F)(F)F)cc1)Oc1ccccc1N1CCOCC1,0,-1,-12,88*,82*,
Clc1ccc(OCCN2CCN(c3ncnc4sccc34)CC2)cc1,-34,6,-3,100*,101*,
Cc1ccc(C(=O)NCC(=O)NCC(=O)OCc2ccc(Oc3ccc([N+](=O)[O-])cc3)cc2)cc1,11,1,-15,51*,52*,
O=C(Nc1cccc(Cl)c1)Nc1sccc1-c1nc2ccccc2s1,8,4,-5,78*,69*,
CC(=O)Nc1ccc(NC(=S)Nc2ccccc2)cc1,13,4,-1,0,nt,
